Source: ChEMBL document CHEMBL1135673, “Antitumor imidazotetrazines. 41. Conjugation of the antitumor agents mitozolomide and temozolomide to peptides and lexitropsins bearing DNA major and minor groove-binding structural motifs” (J Med Chem, 2002)
Peptide text beside a SMILES is read from it. * marks the point of attachment. X1 = O=C(c1ncn2c(=O)n(CCCl)nnc12)*

Columns and labels:
Assay type in all cases: functional, cell-based
[1] = In vitro cytotoxicity against mouse TLX5 lymphoma cells
In short: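 TLX5 lymphoma cells kept in exponential growth at 2 × 10⁴ cells/mL in RPMI 1640 with 15% fetal calf serum. Cells were dosed with drug in DMSO (10 μL per 2 mL well), triplicate wells per concentration, with DMSO-only controls. After 72 h at 37 °C under 5% CO₂, cells were Coulter-counted. IC₅₀ was taken from % of control growth plots as the mean of two determinations.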

[2] = In vitro cytotoxicity against human xeroderma pigmentosum fibroblast cells HMGZip (mer-)
In short: (§1)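 Xeroderma pigmentosum fibroblasts HMGZip 1a (Mer⁻) and HMGhAT 2b (Mer⁺) grown in MEM, plated at 1000 cells/well, and assayed by the method of Baer et al.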

[3] = In vitro cytotoxicity against human xeroderma pigmentosum fibroblast cells […] (mer+); in short: as §1

SMILES | IC50 [1] [µM] | IC50 [2] [µM] | IC50 [3] [µM]
COC(=O)[C@@H](NC(=O)[C@H](C)NC(=O)c1ncn2c(=O)n(CCCl)nnc12)C(C)C | 6.9 | – | –
CC(C)C[C@@H](NC(=O)c1ncn2c(=O)n(CCCl)nnc12)C(=O)O | – | 57 | –
COC(=O)C(CCCCN)NC(=O)c1ncn2c(=O)n(CCCl)nnc12 (stereo not drawn) | – | 68 | –
NC(=O)CNC(=O)c1ncn2c(=O)n(CCCl)nnc12 | 34 | – | –
C[C@@H](NC(=O)c1ncn2c(=O)n(CCCl)nnc12)C(=O)O | – | 198 | –
COC(=O)C(CO)NC(=O)c1ncn2c(=O)n(CCCl)nnc12 (stereo not drawn) | 5 | – | –
COC(=O)C(C)NC(=O)c1ncn2c(=O)n(CCCl)nnc12 (stereo not drawn) | 1.5 | – | –
CC(C)(C)NC(=O)c1ncn2c(=O)n(CCCl)nnc12 | 2 | – | –
O=C(O)c1ncn2c(=O)n(CCCl)nnc12 | 15.8 | – | –
COC(=O)C(CCSC)NC(=O)c1ncn2c(=O)n(CCCl)nnc12 (stereo not drawn) | 50 | – | –
CC(C)[C@H](NC(=O)[C@@H](NC(=O)c1ncn2c(=O)n(CCCl)nnc12)[C@@H](C)O)C(=O)NCC(=O)O | – | 437 | > 500
COC(=O)C(Cc1c[nH]c2ccccc12)NC(=O)c1ncn2c(=O)n(CCCl)nnc12 (stereo not drawn) | 3.7 | – | –
CCOC(=O)CNC(=O)c1ncn2c(=O)n(CCCl)nnc12 | 25 | – | –
NCCCCC(NC(=O)c1ncn2c(=O)n(CCCl)nnc12)C(=O)O (stereo not drawn) | – | 42 | –
CC(C)[C@H](NC(=O)[C@@H](NC(=O)c1ncn2c(=O)n(CCCl)nnc12)[C@@H](C)O)C(=O)NCC(=O)N[C@@H](CCCN=C(N)N)C(=O)O (X1-TVGR-OH) | – | 288 | > 500
CC(C)[C@H](NC(=O)[C@@H](NC(=O)c1ncn2c(=O)n(CCCl)nnc12)[C@@H](C)O)C(=O)N[C@@H](CO)C(=O)N[C@@H](CCCN=C(N)N)C(=O)O (X1-TVSR-OH) | – | 351 | > 500
NC(=O)c1ncn2c(=O)n(CCCl)nnc12 [MITOZOLOMIDE] | 2.5 | 20 | 30
Cn1nnc2c(C(N)=O)ncn2c1=O [TEMOZOLOMIDE] | 5 | – | –
